In brackets after ≈: the same amount, converted by molar mass. Activity calls are given as the source filed them. The rule behind the calls is not given here.
How the values were obtained:
Staphylococcus aureus [1] = experiment: Antibacterial activity against methicillin-susceptible Staphylococcus aureus ATCC 13709 after 18 to 24 hrs by macrodilution technique; assay type: functional
Outline: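 Broth macrodilution per CLSI, run in triplicate on separate occasions. Twofold serial drug dilutions in broth, inoculum approx. 5 × 10⁵ CFU/ml, 37°C for 18 to 24 h. MIC taken as the lowest concentration with no visible growth.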

Staphylococcus aureus [2] = experiment: Antibacterial activity against methicillin-susceptible Staphylococcus aureus ATCC 13709 assessed as change in bacterial burden at 1 mg/liter after 4 hrs; assay type: functional
Staphylococcus aureus [3] = experiment: Antibacterial activity against methicillin-susceptible Staphylococcus aureus ATCC 13709 assessed as change in bacterial burden at 20 mg/liter after 2 hrs; assay type: functional
Staphylococcus aureus [4] = experiment: Antibacterial activity against methicillin-susceptible Staphylococcus aureus ATCC 13709 assessed as bacterial killing at 0.5 to 50 times MIC after 24 hrs; assay type: functional
Outline: (§1)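 Static time-kill in M-H broth, in M-H broth with 40 g/liter fatty-acid-free purified human albumin, or in M-H broth with inactivated 50% human serum. Inoculum approx. 5 × 10⁵ CFU/ml, drug at 0.5, 1, 2.5, 5, 10, 25 and 50× MIC, 37°C. Samples at 0, 3, 6, 12 and 24 h plated on blood agar, counted after 24 h. Detection limit 5 × 10¹ CFU/ml. Run in duplicate.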

Staphylococcus aureus [5] = experiment: Antibacterial activity against methicillin-resistant Staphylococcus aureus ATCC 33591 assessed as change in bacterial burden at 1 mg/liter after 2 hrs; assay type: functional
Outline: (§2)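 In vitro kinetic model: spinner flask with 0.45-μm filter and prefilter, stirred, M-H broth at 37°C, starting inoculum approx. 5 × 10⁵ CFU/ml. Single initial drug dose of 1.0 to 40 mg/liter, with flow set to give a half-life of approx. 8 h. Viable counts at 0, 2, 4, 6, 8, 12 and 24 h. Duplicate runs per strain and concentration.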

[6] = Half life in human serum at 7.5 mg/kg; assay type: ADME, organism-based; design: dose 7.5 mg/kg
[7] = Cmax in human serum at 7.5 mg/kg; assay type: ADME, organism-based; design: dose 7.5 mg/kg
Staphylococcus aureus [8] = experiment: Antibacterial activity against methicillin-susceptible Staphylococcus aureus ATCC 13709 assessed as bacterial killing at 0.5 to 50 times MIC after 24 hrs in presence of 50% human serum; assay type: functional, organism-based
Staphylococcus aureus [9] = experiment: Antibacterial activity against methicillin-susceptible Staphylococcus aureus ATCC 13709 assessed as change in bacterial burden at 5 mg/liter after 24 hrs; assay type: functional
Staphylococcus aureus [10] = experiment: Antibacterial activity against methicillin-resistant Staphylococcus aureus ATCC 33591 assessed as change in bacterial burden at 20 mg/liter after 8 hrs; assay type: functional; outline: as §2
Staphylococcus aureus [11] = experiment: Antibacterial activity against methicillin-susceptible Staphylococcus aureus ATCC 13709 assessed as change in bacterial burden at 20 mg/liter after 12 hrs; assay type: functional
Staphylococcus aureus [12] = experiment: Antibacterial activity against methicillin-susceptible Staphylococcus aureus ATCC 13709 assessed as change in bacterial burden at 40 mg/liter after 2 hrs; assay type: functional; outline: as §2
Staphylococcus aureus [13] = experiment: Antibacterial activity against methicillin-susceptible Staphylococcus aureus ATCC 13709 assessed as change in bacterial burden at 40 mg/liter after 12 hrs; assay type: functional; outline: as §2
Staphylococcus aureus [14] = experiment: Antibacterial activity against methicillin-resistant Staphylococcus aureus ATCC 33591 assessed as bacterial killing at 10 times MIC after 24 hrs in MH-broth; assay type: functional, organism-based
Outline: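 Strain diluted in M-H broth to approx. 10⁵ CFU/ml and grown 6 h into log phase, then split. Broth tubes got drug at 10× MIC directly. PBS tubes were transferred to PBS and held 3 h more, then dosed at 10× MIC. Growth controls were run in each medium. Viable counts at 0, 3, 6, 9, 12 and 24 h. Run in duplicate.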

Staphylococcus aureus [15] = experiment: Antibacterial activity against methicillin-resistant Staphylococcus aureus ATCC 33591 assessed as change in bacterial burden at 5 mg/liter after 4 hrs; assay type: functional; outline: as §2
Staphylococcus aureus [16] = experiment: Antibacterial activity against methicillin-resistant Staphylococcus aureus ATCC 33591 assessed as bacterial killing at 0.5 to 50 times MIC after 24 hrs in presence of 50% human serum; assay type: functional, organism-based; outline: as §1

**Q.** Which MIC (Staphylococcus aureus [1]) does the source give for `CCCCCCCCCCNCCN[C@@]1(C)C[C@H](O[C@H]2[C@H](Oc3c4cc5cc3Oc3ccc(cc3Cl)[C@@H](O)[C@@H](NC(=O)[C@@H](CC(C)C)NC)C(=O)N[C@@H](CC(N)=O)C(=O)N[C@H]5C(=O)N[C@H]3C(=O)N[C@H](C(=O)N[C@H](C(=O)O)c5cc(O)c(CNCP(=O)(O)O)c(O)c5-c5cc3ccc5O)[C@H](O)c3ccc(c(Cl)c3)O4)O[C@H](CO)[C@@H](O)[C@@H]2O)O[C@@H](C)[C@H]1O` [TELAVANCIN] here?
**A.** The MIC was 1 µg/mL (≈ 0.57 µM).

**Q.** And the deltalog10CFU/ml (Staphylococcus aureus [2])?
**A.** Its deltalog10CFU/ml is -1.3.

**Q.** And the deltalog10CFU/ml (Staphylococcus aureus [3])?
**A.** Its deltalog10CFU/ml is -1.3.

**Q.** And the LCK (Staphylococcus aureus [4])?
**A.** The LCK was greater than 3.

**Q.** And the deltalog10CFU/ml (Staphylococcus aureus [5])?
**A.** The deltalog10CFU/ml was -1.

**Q.** What about the half-life [6] of the same compound?
**A.** The half-life was 7 h.

**Q.** What about the Cmax [7] of the same compound?
**A.** Its Cmax is 60 µg/mL.

**Q.** And the Activity (Staphylococcus aureus [8])?
**A.** The Activity was “Active”.

**Q.** And the deltalog10CFU/ml (Staphylococcus aureus [9])?
**A.** The deltalog10CFU/ml was -4.7.

**Q.** What about the deltalog10CFU/ml (Staphylococcus aureus [10]) of the same compound?
**A.** The deltalog10CFU/ml was -3.5.

**Q.** And the deltalog10CFU/ml (Staphylococcus aureus [11])?
**A.** Its deltalog10CFU/ml is -4.6.

**Q.** And the deltalog10CFU/ml (Staphylococcus aureus [12])?
**A.** The deltalog10CFU/ml was -1.9.

**Q.** What about the deltalog10CFU/ml (Staphylococcus aureus [13]) of the same compound?
**A.** Its deltalog10CFU/ml is -4.7.

**Q.** And the Activity (Staphylococcus aureus [14])?
**A.** Its Activity is “Active”.

**Q.** What about the deltalog10CFU/ml (Staphylococcus aureus [15]) of the same compound?
**A.** The deltalog10CFU/ml was -2.1.

**Q.** And the Activity (Staphylococcus aureus [16])?
**A.** The Activity was “Active”.

— ChEMBL document CHEMBL1154419, “Pharmacodynamic effects of telavancin against methicillin-resistant and methicillin-susceptible Staphylococcus aureus strains in the presence of human albumin or serum and in an in vitro kinetic model” (Antimicrob Agents Chemother, 2007)
